Measured values taken from ChEMBL document CHEMBL1629558, “Effect of electrical current on the activities of antimicrobial agents against Pseudomonas aeruginosa, Staphylococcus aureus, and Staphylococcus epidermidis biofilms” (2009).
Converted amounts (≈) assume the structure as drawn.

Assays:
Assay type in all cases: functional
Staphylococcus aureus [1] = assay: Antimicrobial activity against Staphylococcus aureus Xen 30 by broth microdilution method
Outline: (§1)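 Planktonic MICs determined by CLSI broth microdilution; strains (MRSA Xen 30, P. aeruginosa Xen 5) stored at −70°C.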

[2] = tested on: Staphylococcus epidermidis; assay: Antimicrobial activity against Staphylococcus epidermidis Xen 43 biofilm assessed as log10 CFU/cm'2 in bacterial count in presence of 200 microamperes of electric current by bioelectric effect assay
Outline: (§2)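 Biofilms grown on Teflon coupons in a CDC biofilm reactor (1 ml of 10^8 CFU/ml inoculum, 37°C shaking 18 h, then 18 h at room temperature). Coupons then sat 24 h at room temperature in flow chambers with fresh medium ± drug ± direct current via graphite electrodes. Biofilm removed by vortex plus 5 min sonication, plated on blood agar (37°C, 5% CO2, 48 h). Triplicate; mean log10 CFU/cm2.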

[3] = tested on: Staphylococcus epidermidis; assay: Antimicrobial activity against Staphylococcus epidermidis Xen 43 biofilm assessed as log10 CFU/cm'2 in bacterial count; outline: as §2
Staphylococcus aureus [4] = assay: Antimicrobial activity against Staphylococcus aureus Xen 30 biofilm assessed as log10 CFU/cm'2 in bacterial count in presence of 2000 microamperes of electric current by bioelectric effect assay; outline: as §2
Staphylococcus aureus [5] = assay: Antimicrobial activity against Staphylococcus aureus Xen 30 biofilm assessed as log10 CFU/cm'2 in bacterial count; outline: as §2
[6] = tested on: Staphylococcus epidermidis; assay: Antimicrobial activity against Staphylococcus epidermidis Xen 43 by broth microdilution method
[7] = tested on: Staphylococcus epidermidis; assay: Antimicrobial activity against Staphylococcus epidermidis Xen 43 biofilm assessed as log10 CFU/cm'2 in bacterial count in presence of 2000 microamperes of electric current by bioelectric effect assay; outline: as §2
Pseudomonas aeruginosa [8] = assay: Antimicrobial activity against Pseudomonas aeruginosa Xen 5 biofilm assessed as log10 CFU/cm'2 in bacterial count; outline: as §2
Pseudomonas aeruginosa [9] = assay: Antimicrobial activity against Pseudomonas aeruginosa Xen 5 biofilm assessed as log10 CFU/cm'2 in bacterial count in presence of 2000 microamperes of electric current by bioelectric effect assay; outline: as §2
Pseudomonas aeruginosa [10] = assay: Antimicrobial activity against Pseudomonas aeruginosa Xen 5 by broth microdilution method; outline: as §1
Staphylococcus aureus [11] = assay: Antimicrobial activity against Staphylococcus aureus Xen 30 biofilm assessed as log10 CFU/cm'2 in bacterial count in presence of 20 microamperes of electric current by bioelectric effect assay; outline: as §2
Staphylococcus aureus [12] = assay: Antimicrobial activity against Staphylococcus aureus Xen 30 biofilm assessed as log10 CFU/cm'2 in bacterial count in presence of 200 microamperes of electric current by bioelectric effect assay
Outline: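 MRSA Xen 30 biofilms grown on Teflon coupons (12.5 mm) in a CDC biofilm reactor seeded with 1 ml of 10^8 CFU/ml: 18 h 37°C with shaking, then 18 h room temperature. Coupons were exposed in flow chambers to fresh medium ± antimicrobial with direct current for 24 h at room temperature. Biofilm was dislodged by vortex and sonication, then plated on blood agar. Counts are mean log10 CFU/cm2 from triplicate experiments.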

Pseudomonas aeruginosa [13] = assay: Antimicrobial activity against Pseudomonas aeruginosa Xen 5 biofilm assessed as log10 CFU/cm'2 in bacterial count in presence of 200 microamperes of electric current by bioelectric effect assay; outline: as §2

SMILES: CC[C@H]1OC(=O)[C@H](C)[C@@H](O[C@H]2C[C@@](C)(OC)[C@@H](O)[C@H](C)O2)[C@H](C)[C@@H](O[C@@H]2O[C@H](C)C[C@H](N(C)C)[C@H]2O)[C@](C)(O)C[C@@H](C)C(=O)[C@H](C)[C@@H](O)[C@]1(C)O [ERYTHROMYCIN]
- MIC (Staphylococcus aureus [1]): 0.5 mg/L (≈ 0.681 µM)
- log10cfu [2]: 2.04
- log10cfu [3]: 0.7
- log10cfu (Staphylococcus aureus [4]): 0.27
- log10cfu (Staphylococcus aureus [5]): -0.17
- MIC [6]: 0.125 mg/L (≈ 0.17 µM)

SMILES: CO[C@H]1/C=C/O[C@@]2(C)Oc3c(C)c(O)c4c(O)c(c(/C=N/N5CCN(C)CC5)c(O)c4c3C2=O)NC(=O)/C(C)=C\C=C\[C@H](C)[C@H](O)[C@@H](C)[C@@H](O)[C@@H](C)[C@H](OC(C)=O)[C@@H]1C [RIFAMPIN]
- MIC (Staphylococcus aureus [1]): 2 mg/L (≈ 2.43 µM)
- log10cfu [7]: 2.5
- log10cfu [3]: 0.17
- log10cfu (Staphylococcus aureus [4]): 1.78
- log10cfu (Staphylococcus aureus [5]): 0.86
- MIC [6]: ≤ 0.125 mg/L

SMILES: CO/N=C(\C(=O)N[C@@H]1C(=O)N2C(C(=O)[O-])=C(C[N+]3(C)CCCC3)CS[C@H]12)c1csc(N)n1
- log10cfu (Pseudomonas aeruginosa [8]): 0.96
- log10cfu (Pseudomonas aeruginosa [9]): 1.43
- MIC (Pseudomonas aeruginosa [10]): 2 mg/L (≈ 4.16 µM)

SMILES: CN(C)c1ccc(O)c2c1C[C@H]1C[C@H]3[C@H](N(C)C)C(O)=C(C(N)=O)C(=O)[C@@]3(O)C(O)=C1C2=O [MINOCYCLINE]
- MIC (Staphylococcus aureus [1]): 4 mg/L (≈ 8.74 µM)
- log10cfu [2]: 3.32
- log10cfu [3]: -0.18
- log10cfu (Staphylococcus aureus [11]): 2.04
- log10cfu (Staphylococcus aureus [5]): 0.7
- MIC [6]: 1 mg/L (≈ 2.19 µM)

SMILES: CN[C@H](CC(C)C)C(=O)N[C@H]1C(=O)N[C@@H](CC(N)=O)C(=O)N[C@H]2C(=O)N[C@H]3C(=O)N[C@H](C(=O)N[C@H](C(=O)O)c4cc(O)cc(O)c4-c4cc3ccc4O)[C@H](O)c3ccc(c(Cl)c3)Oc3cc2cc(c3O[C@@H]2O[C@H](CO)[C@@H](O)[C@H](O)[C@H]2O[C@H]2C[C@](C)(N)[C@H](O)[C@H](C)O2)Oc2ccc(cc2Cl)[C@H]1O [VANCOMYCIN]
- log10cfu [7]: 2.09
- log10cfu [3]: 0.7
- log10cfu (Staphylococcus aureus [12]): 1.59
- log10cfu (Staphylococcus aureus [5]): -0.31

SMILES: NC[C@H]1O[C@H](O[C@H]2[C@H](O)[C@@H](O[C@H]3O[C@H](CO)[C@@H](O)[C@H](N)[C@H]3O)[C@H](N)C[C@@H]2N)[C@H](N)C[C@@H]1O [TOBRAMYCIN]
- MIC (Staphylococcus aureus [1]): 4 mg/L (≈ 8.56 µM)
- log10cfu (Pseudomonas aeruginosa [8]): 1.69
- log10cfu [7]: 3.08
- log10cfu [3]: 0.2
- log10cfu (Pseudomonas aeruginosa [13]): 2.48
- log10cfu (Staphylococcus aureus [4]): 2
- log10cfu (Staphylococcus aureus [5]): 0.86
- MIC (Pseudomonas aeruginosa [10]): 1 mg/L (≈ 2.14 µM)
- MIC [6]: 0.25 mg/L (≈ 0.535 µM)

SMILES: CC(=O)NC[C@H]1CN(c2ccc(N3CCOCC3)c(F)c2)C(=O)O1 [LINEZOLID]
- log10cfu [2]: 0.63
- log10cfu [3]: 0.22
- log10cfu (Staphylococcus aureus [4]): 1.51
- log10cfu (Staphylococcus aureus [5]): 0.62
- MIC [6]: 1 mg/L (≈ 2.96 µM)

SMILES: O=C(O)c1cn(C2CC2)c2cc(N3CCNCC3)c(F)cc2c1=O [CIPROFLOXACIN]
- log10cfu (Pseudomonas aeruginosa [8]): -0.63
- log10cfu (Pseudomonas aeruginosa [9]): 1.86

SMILES: COc1c(N2C[C@@H]3CCCN[C@@H]3C2)c(F)cc2c(=O)c(C(=O)O)cn(C3CC3)c12 [MOXIFLOXACIN]
- MIC (Staphylococcus aureus [1]): 2 mg/L (≈ 4.98 µM)
- log10cfu [7]: 0.82
- log10cfu [3]: -0.41
- log10cfu (Staphylococcus aureus [11]): 2.1
- log10cfu (Staphylococcus aureus [5]): 1.33
- MIC [6]: ≤ 0.125 mg/L

SMILES: CCCCCCCCCC(=O)N[C@@H](Cc1c[nH]c2ccccc12)C(=O)N[C@H](CC(N)=O)C(=O)N[C@@H](CC(=O)O)C(=O)N[C@@H]1C(=O)NCC(=O)N[C@@H](CCCN)C(=O)N[C@@H](CC(=O)O)C(=O)N[C@H](C)C(=O)N[C@@H](CC(=O)O)C(=O)NCC(=O)N[C@H](CO)C(=O)N[C@@H]([C@H](C)CC(=O)O)C(=O)N[C@@H](CC(=O)c2ccccc2N)C(=O)O[C@@H]1C
- MIC (Staphylococcus aureus [1]): 1 mg/L (≈ 0.617 µM)
- log10cfu [7]: 1.2
- log10cfu [3]: -0.38
- log10cfu (Staphylococcus aureus [12]): 1.94
- log10cfu (Staphylococcus aureus [5]): 1.63
- MIC [6]: 0.125 mg/L (≈ 0.0771 µM)
